Common to all, as to format: functional
For test [1], the species on record is Mus musculus. In words: Antagonistic activity against tetrabenazine-induced ptosis in mice. In outline: (§1)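 Mice dosed intraperitoneally; the result is reported as the ED50 in μmol/kg with a range in parentheses. Test compounds are racemates of >95% isomeric purity by TLC.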
Test [2] addresses Norepinephrine transporter (Rattus norvegicus, UniProt Q9WTR4). The test is described as follows: Inhibition of noradrenaline uptake in rat synaptosomal fraction. In outline:
(§2)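 Synaptosomal uptake of DA, NE or 5-HT measured. The IC50 is in nM and is the mean of at least two determinations, each using five test concentrations in triplicate.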

The target in test [3] is Sodium-dependent dopamine transporter (Rattus norvegicus, UniProt P23977). The test is described as follows: Inhibition of dopamine uptake in rat synaptosomal fraction.
Test [4] concerns the target Sodium-dependent serotonin transporter (Rattus norvegicus, UniProt P31652). The test is described as follows: Inhibition of 5-HT uptake in rat synaptosomal fraction. The method, boiled down: as §2
For test [5], the species on record is Mus musculus. In words: Antagonistic activity against 5-HTP induced potentiation in mice. In outline:
as §1

Test [6] is filed under the species Mus musculus. The test is described as follows: Antagonistic activity against tetrabenazine-induced ptosis in mice. The method, boiled down: as §1

Some results are limits rather than exact numbers.

Norepinephrine transporter, sequence (Q9WTR4 whole entry): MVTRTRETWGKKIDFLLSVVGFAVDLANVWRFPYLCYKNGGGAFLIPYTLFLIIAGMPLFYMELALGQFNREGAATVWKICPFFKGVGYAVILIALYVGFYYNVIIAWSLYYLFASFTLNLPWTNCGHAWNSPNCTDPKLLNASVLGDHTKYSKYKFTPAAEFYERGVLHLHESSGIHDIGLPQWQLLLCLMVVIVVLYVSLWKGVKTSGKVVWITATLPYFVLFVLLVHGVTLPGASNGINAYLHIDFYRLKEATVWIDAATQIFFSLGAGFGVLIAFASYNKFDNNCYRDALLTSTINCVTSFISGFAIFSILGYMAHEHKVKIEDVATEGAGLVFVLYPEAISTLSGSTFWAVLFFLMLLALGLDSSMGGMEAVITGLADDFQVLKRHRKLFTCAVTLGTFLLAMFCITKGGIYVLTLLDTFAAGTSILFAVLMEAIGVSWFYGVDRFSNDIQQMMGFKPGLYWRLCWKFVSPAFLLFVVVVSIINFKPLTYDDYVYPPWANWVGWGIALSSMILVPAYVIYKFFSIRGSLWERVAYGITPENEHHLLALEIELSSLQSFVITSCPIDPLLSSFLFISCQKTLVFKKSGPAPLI
Sodium-dependent serotonin transporter, sequence (P31652 whole entry): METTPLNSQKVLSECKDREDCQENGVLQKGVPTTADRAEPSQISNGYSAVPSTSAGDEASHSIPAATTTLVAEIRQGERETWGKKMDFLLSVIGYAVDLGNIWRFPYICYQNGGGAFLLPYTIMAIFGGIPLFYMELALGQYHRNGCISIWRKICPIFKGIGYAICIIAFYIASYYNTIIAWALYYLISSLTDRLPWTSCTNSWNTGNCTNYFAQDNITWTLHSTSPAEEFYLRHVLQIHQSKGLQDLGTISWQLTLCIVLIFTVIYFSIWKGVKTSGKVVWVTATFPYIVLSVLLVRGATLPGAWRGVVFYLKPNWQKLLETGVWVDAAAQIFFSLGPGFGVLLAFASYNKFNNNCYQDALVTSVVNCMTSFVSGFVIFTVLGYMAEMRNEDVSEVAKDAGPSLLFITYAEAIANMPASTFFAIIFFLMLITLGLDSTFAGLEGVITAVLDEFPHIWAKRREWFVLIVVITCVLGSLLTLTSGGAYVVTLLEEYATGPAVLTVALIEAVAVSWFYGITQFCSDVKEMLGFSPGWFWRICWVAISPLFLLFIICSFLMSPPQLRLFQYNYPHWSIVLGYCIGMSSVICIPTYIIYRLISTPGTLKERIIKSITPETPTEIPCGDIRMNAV
Sodium-dependent dopamine transporter, sequence (P23977 whole entry): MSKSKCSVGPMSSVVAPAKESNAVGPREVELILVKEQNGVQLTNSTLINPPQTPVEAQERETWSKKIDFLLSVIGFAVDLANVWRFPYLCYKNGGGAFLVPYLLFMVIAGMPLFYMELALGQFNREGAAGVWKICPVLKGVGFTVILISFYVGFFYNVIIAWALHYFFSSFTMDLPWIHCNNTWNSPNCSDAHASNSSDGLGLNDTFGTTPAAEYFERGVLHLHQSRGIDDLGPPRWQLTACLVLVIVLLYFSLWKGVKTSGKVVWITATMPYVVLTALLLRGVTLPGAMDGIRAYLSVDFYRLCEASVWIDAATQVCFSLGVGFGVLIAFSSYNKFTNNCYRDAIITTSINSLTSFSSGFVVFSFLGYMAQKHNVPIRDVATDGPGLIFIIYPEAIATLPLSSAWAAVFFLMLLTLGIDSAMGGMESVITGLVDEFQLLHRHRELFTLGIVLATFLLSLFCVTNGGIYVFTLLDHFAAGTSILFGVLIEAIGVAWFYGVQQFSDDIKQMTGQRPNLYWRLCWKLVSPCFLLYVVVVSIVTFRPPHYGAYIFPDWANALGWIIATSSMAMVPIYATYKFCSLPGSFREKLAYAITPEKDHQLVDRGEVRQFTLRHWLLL

As to `CNC1CC(c2cccc(Cl)c2)c2ccccc21.Cl` (stereo in doubt; 66), in test [1], the ED50 is 119 µmol/kg. The IC50 was 19 nM in test [2], 220 nM in test [3] and 6.8 nM in test [4].

As to `CNC1CC(c2cccc(Cl)c2)c2ccccc21.Cl` (stereo in doubt; 39), the ED50 in test [1] came to 45 µmol/kg. Moreover, the IC50 in test [2] is 0.12 nM; in test [3] it was 14 nM; in test [4] it was 41 nM.

`CNC1CC(c2ccc(Cl)cc2Cl)c2ccccc21.Cl` (stereo in doubt; 74) came in with an ED50 in test [1] of 98 µmol/kg. Further, the IC50 in test [2] worked out at 6.1 nM; in test [3], 100 nM; in test [4], 21 nM.

As for `CNC1CC(c2ccccc2)c2ccccc21` (centres undefined), the ED50 is 211 µmol/kg in test [5] and greater than 154 µmol/kg in test [1] (Mus musculus, read-out: ED50). Besides, the IC50 is 320 nM in test [2], 1400 nM in test [3] and 210 nM in test [4].

`CNC1CC(c2ccc(F)c(F)c2)c2ccccc21.Cl` (stereo in doubt; 68): in test [1], the ED50 came out at 23 µmol/kg. The IC50 was 33 nM in test [2], 150 nM in test [3] and 4.6 nM in test [4].

In turn, `CN(C)C1CC(c2ccc(F)c(F)c2)c2ccccc21` (centres undefined) [listing 1 of 2 here] yielded an ED50 in test [1] of 13 µmol/kg. The IC50 is 29 nM in test [2], 180 nM in test [3] and 1.3 nM in test [4].

Compound `CNC1CC(c2ccc(F)c(F)c2)c2ccccc21.Cl` (stereo in doubt; 41) registered an ED50 in test [1] of 58 µmol/kg. The IC50 in test [2] turned out to be 1.6 nM; in test [3], 21 nM; in test [4] it was 49 nM.

On to `CNC1CC(c2ccc(Cl)c(C(F)(F)F)c2)c2ccccc21` (centres undefined), for which the ED50 in test [5] was 55 µmol/kg; in test [1] (Mus musculus, read-out: ED50), greater than 110 µmol/kg. Further, the IC50 was 25 nM in test [2], 3500 nM in test [3] and 4.2 nM in test [4].

In test [1], `CN(C)C1CC(c2ccc(F)cc2)c2ccc(F)cc21.Cl` (centres undefined) came in with an ED50 of 28 µmol/kg. Moreover, the IC50 in test [2] was determined as 350 nM; in test [3] it was 620 nM; in test [4], 18 nM.

Take `CN(C)C1CC(c2ccc(Cl)cc2)c2ccccc21` (stereo in doubt; 63): the ED50 in test [1] (Mus musculus, read-out: ED50) is 43 µmol/kg. In addition, the figures for the IC50 in test [2], in test [3] and in test [4] were 4.4 nM, 190 nM and 0.34 nM, respectively.

As to `CCNC1CC(c2ccc(Cl)c(Cl)c2)c2ccccc21.Cl` (stereo in doubt; 83), the IC50 came to 0.32 nM in test [2], 1.5 nM in test [3] and 2.3 nM in test [4].

In test [1], `CN(C)C1CC(c2ccc(Br)cc2)c2ccccc21` (stereo in doubt; 65) had an ED50 of 2.3 µmol/kg. For the same compound, the values for the IC50 in test [2], in test [3] and in test [4] were 4.3 nM, 83 nM and 0.14 nM, respectively.

Regarding `CN1CCN(C2CC(c3ccc(Cl)c(Cl)c3)c3ccccc32)CC1` (stereo in doubt; (-)-102), the ED50 in test [6] was 69 µM/kg. The compound further had an IC50 in test [3] of 2.3 nM.

The compound `CN(C)C1CC(c2ccc(Br)cc2)c2ccccc21` (stereo in doubt; 37) returned an ED50 in test [1] of 9.8 µmol/kg. For the same compound, the IC50 in test [2] was 28 nM; in test [3], 54 nM; in test [4], 0.04 nM.

With `CN(C)C1CC(c2ccc(Cl)c(Cl)c2)c2ccc(F)cc21` (stereo in doubt; 51), in test [1] (Mus musculus, read-out: ED50), the ED50 is greater than 111 µmol/kg. Further, the figures for the IC50 in test [2], in test [3] and in test [4] were 21 nM, 12 nM and 1.1 nM, respectively.

`CN(C)C1CC(c2ccc(Cl)c(Cl)c2)c2ccccc21` (centres undefined): the IC50 in test [2] amounted to 24 nM; in test [3], 28 nM; in test [4], 0.64 nM.

Compound `CNC1CC(c2ccc(Cl)cc2)c2ccccc21.Cl` (centres undefined) gave an ED50 in test [1] of 376 µmol/kg. Besides, the half-maximal inhibitory concentration (IC50) in test [2] is 24 nM; in test [3] it was 120 nM; in test [4] it was 0.65 nM.

Regarding `CN(C)C1CC(c2cccc(Cl)c2)c2ccccc21.Cl` (stereo in doubt; 40), in test [1], the ED50 was found to be 10 µmol/kg. Moreover, the values for the concentration for half-maximal inhibition (IC50) in test [2], in test [3] and in test [4] were 15 nM, 71 nM and 36 nM, respectively.

`CCCNC1CC(c2ccc(Cl)c(Cl)c2)c2ccccc21.Cl` (stereo in doubt; 87): in test [1], the ED50 is 68 µmol/kg. The IC50 in test [2] came out at 0.66 nM; in test [3], 6.6 nM; in test [4] it was 150 nM.

As to `Clc1ccc(C2CC(N3CCCC3)c3ccccc32)cc1Cl` (stereo in doubt; 98), the values for the IC50 in test [2], in test [3] and in test [4] were 27 nM, 32 nM and 3.1 nM, respectively.

Turning to `CNC1CC(c2ccc(F)cc2)c2ccccc21.Cl` (stereo in doubt; 32), in test [1], the ED50 was 19 µmol/kg. Moreover, the IC50 in test [2] amounted to 2.9 nM; in test [4], 76 nM.

Take `CNC1CC(c2ccc(Br)cc2)c2ccccc21` (stereo in doubt; 36): the ED50 in test [1] (Mus musculus, read-out: ED50) came to 47 µmol/kg. For the same compound, the IC50 in test [2] was 0.3 nM; in test [3] it was 2.5 nM; in test [4], 0.28 nM.

As to `CNCCCC1(c2ccccc2)SC(C)(C)c2ccccc21` (centres undefined), the ED50 is greater than 115 µmol/kg in test [5] and 2.3 µmol/kg in test [1] (Mus musculus, read-out: ED50). Further, the figures for the IC50 in test [2], in test [3] and in test [4] were 0.79 nM, 9300 nM and 850 nM, respectively.

Turning to `Clc1ccc(C2CC(N3CCCCC3)c3ccccc32)cc1Cl` (stereo in doubt; 100), the ED50 in test [1] (Mus musculus, read-out: ED50) was greater than 104 µmol/kg. Also, the IC50 in test [2] was 79 nM; in test [3] it was 79 nM; in test [4], 420 nM.

Regarding `CN(C)CCCC1(c2ccc(F)cc2)OCc2cc(C#N)ccc21` (centres undefined) [CITALOPRAM], the ED50 in test [6] (Mus musculus, read-out: ED50) came out at 51 µmol/kg.

In test [1], `CN(C)C1CC(c2ccc(F)cc2)c2ccccc21.Cl` (stereo in doubt; 61) displayed an ED50 of 24 µmol/kg. The half-maximal inhibitory concentration (IC50) turned out to be 24 nM in test [2] and 6.2 nM in test [4].

In test [1], `CCN(CC)C1CC(c2ccc(Cl)c(Cl)c2)c2ccccc21.Cl` (stereo in doubt; 85) registered an ED50 of 52 µmol/kg. In addition, the IC50 in test [2] worked out at 0.56 nM; in test [3] it was 2.1 nM; in test [4], 2.8 nM.

As to `CN(C)C1CC(c2ccc(Cl)cc2)c2ccccc21` (stereo in doubt; 35), the ED50 in test [1] is 56 µmol/kg. Further, the IC50 was determined as 23 nM in test [2], 140 nM in test [3] and 0.64 nM in test [4].

In test [1], `CNC1CC(c2ccc(F)cc2)c2ccccc21.Cl` (stereo in doubt; 60) yielded an ED50 of 79 µmol/kg. Further, the values for the IC50 in test [2] and in test [4] were 120 nM and 21 nM, respectively.

Turning to `CN(C)C1CC(c2ccc(F)cc2)c2ccc(C(F)(F)F)cc21` (stereo in doubt; 57), the ED50 in test [1] (Mus musculus, read-out: ED50) amounted to 116 µmol/kg. The IC50 in test [2] stood at 85 nM; in test [3], 240 nM; in test [4], 43 nM.

Compound `CN(C)C1CC(c2cccc(Cl)c2)c2ccccc21.Cl` (stereo in doubt; 67) gave an ED50 in test [1] of 85 µmol/kg. Further, the values for the IC50 in test [2], in test [3] and in test [4] were 0.77 nM, 54 nM and 2.6 nM, respectively.

As for `CN(C)C1CC(c2ccc(Cl)c(Cl)c2)c2ccc(F)cc21` (stereo in doubt; 77), the IC50 in test [2] was 3.7 nM; in test [3] it was 31 nM; in test [4], 2.5 nM.

As to `CNC1CC(c2ccc(Cl)cc2Cl)c2ccccc21.Cl` (stereo in doubt; 48), the ED50 in test [1] worked out at 19 µmol/kg. Moreover, the IC50 in test [2] came out at 15 nM; in test [3], 510 nM; in test [4], 0.91 nM.

`CNC1CC(c2ccc(Br)cc2)c2ccccc21.Cl` (stereo in doubt; 64) returned an ED50 in test [1] of 29 µmol/kg. Further, the half-inhibitory concentration (IC50) is 8.8 nM in test [2], 67 nM in test [3] and 0.16 nM in test [4].

In turn, `CN(C)C1CC(c2ccc(Cl)cc2Cl)c2ccccc21.Cl` (stereo in doubt; 49) had an ED50 in test [1] of 23 µmol/kg. In addition, the IC50 amounted to 90 nM in test [2], 2000 nM in test [3] and 0.58 nM in test [4].

The compound `CNC1CC(c2ccc(Cl)cc2)c2ccccc21` (centres undefined) displayed an ED50 in test [1] greater than 155 µmol/kg. The values for the IC50 in test [2], in test [3] and in test [4] were 0.51 nM, 5.6 nM and 4 nM, respectively.

Take `CNC1CC(c2ccc(C(F)(F)F)cc2)c2ccccc21` (centres undefined): the ED50 was found to be 45 µmol/kg in test [5] and 58 µmol/kg in test [1] (Mus musculus, read-out: ED50). Besides, the figures for the IC50 in test [2], in test [3] and in test [4] were 67 nM, 160 nM and 4.7 nM, respectively.

`CN(C)C1CC(c2ccccc2)c2ccccc21.Cl` (stereo in doubt; 31) came in with an ED50 in test [1] of 17 µmol/kg. The IC50 was 130 nM in test [2], 600 nM in test [3] and 150 nM in test [4].

In test [1], `CNC1CC(c2ccc(Cl)c(Cl)c2)c2ccc(F)cc21.Cl` (stereo in doubt; 50) registered an ED50 of 33 µmol/kg. The figures for the IC50 in test [2], in test [3] and in test [4] were 0.71 nM, 0.12 nM and 2.3 nM, respectively.

`CNC1CC(c2ccc(Cl)c(Cl)c2)c2ccc(F)cc21.Cl` (stereo in doubt; 76) returned an ED50 in test [1] of 15 µmol/kg. Moreover, the IC50 in test [2] was found to be 14 nM; in test [3] it was 5 nM; in test [4], 0.75 nM.

Turning to `CCCN(CCC)C1CC(c2ccc(Cl)c(Cl)c2)c2ccccc21.Cl` (stereo in doubt; 89), the ED50 in test [1] amounted to 25 µmol/kg. The IC50 in test [2] turned out to be 73 nM; in test [3], 150 nM; in test [4] it was 720 nM.

For the compound `CN(C)C1CC(c2ccc(F)cc2)c2ccccc21.Cl` (stereo in doubt; 33), the ED50 in test [1] turned out to be 7.8 µmol/kg. Besides, the values for the IC50 in test [2], in test [3] and in test [4] were 100 nM, 320 nM and 33 nM, respectively.

Take `CN(C)C1CC(c2ccc(F)c(F)c2)c2ccccc21` (centres undefined) [listing 2 of 2 here]: in test [1] (Mus musculus, read-out: ED50), the ED50 was determined as 7.1 µmol/kg. Also, the results for the IC50 in test [2], in test [3] and in test [4] were 62 nM, 250 nM and 20 nM, respectively.

These data come from ChEMBL document CHEMBL1122866, “3-Phenyl-1-indanamines. Potential antidepressant activity and potent inhibition of dopamine, norepinephrine, and serotonin uptake” (J Med Chem, 1985).
